The subject of data set [1] is Canis familiaris. Put plainly: In vivo percent change in renal blood flow at 30 ug/Kg/min. The data set is classed as functional, Canis lupus familiaris, Kidney. A digest of the protocol: (§1)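 Primary screen in anesthetized dogs (7-17 kg). Drug infused separately at 3, 30 and 300 µg/(kg min), each infusion lasting 5 min, at about 15-min intervals. Read-outs are renal blood flow, mean arterial blood pressure, heart rate, and RVR (MABP / mean RBF), as percent change. Significance thresholds are defined per number of dogs; n = 1-3 dogs.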

The test system of data set [2] is Canis familiaris. The experiment in a line: In vivo percent change in canine heart rate at 30 ug/Kg/min. The data set is classed as functional, Canis lupus familiaris. The method in brief: as §1
Data set [3] deals with Canis familiaris. The experiment in a line: In vivo percent change in canine mean arterial blood pressure (MABP) at 3 ug/Kg/min. The data set is classed as functional, Canis lupus familiaris. A digest of the protocol:
as §1

In data set [4] the test system is Canis familiaris. The experiment in a line: In vivo percent change in canine heart rate at 300 ug/Kg/min. Type of data set: functional, Canis lupus familiaris. A digest of the protocol: as §1
In data set [5] the test system is Canis familiaris. Put plainly: Renal vasodilator activity in anesthetized dogs and percent change in renal vascular resistance (RVR) was determined at 300 ug/Kg/min. The data set is classed as functional, Canis lupus familiaris. A digest of the protocol:
as §1

For data set [6], the system named is Canis familiaris. The experiment in a line: Renal vasodilator activity in anesthetized dogs and percent change in renal vascular resistance (RVR) was determined at 30 ug/Kg/min. The data set is classed as functional, Canis lupus familiaris. A digest of the protocol:
as §1

Data set [7] relates to Canis familiaris. Put plainly: In vivo percent change in canine mean arterial blood pressure (MABP) at 300 ug/Kg/min. Type of data set: functional, Canis lupus familiaris. The method in brief:
as §1

Data set [8] concerns Canis familiaris. Put plainly: In vivo percent change in canine heart rate at 3 ug/Kg/min. Type of data set: functional, Canis lupus familiaris. A digest of the protocol:
as §1

Data set [9] relates to Canis familiaris. Put plainly: In vivo percent change in canine renal blood flow (RBF) at 300 ug/Kg/min. Type of data set: functional, Canis lupus familiaris, Kidney. A digest of the protocol:
as §1

Data set [10] has as its system Canis familiaris. Put plainly: In vivo percent change in canine mean arterial blood pressure (MABP) at 30 ug/Kg/min. The data set is classed as functional, Canis lupus familiaris. A digest of the protocol:
as §1

In data set [11] the test system is Canis familiaris. The experiment in a line: In vivo percent change in canine renal vascular resistance (RVR) at 3 ug/Kg/min. Type of data set: functional, Canis lupus familiaris. A digest of the protocol: as §1
The test system of data set [12] is Canis familiaris. The experiment in a line: In vivo percent change in canine renal blood flow (RBF) at 3 ug/Kg/min. Type of data set: functional, Canis lupus familiaris, Kidney. The method in brief: as §1
Data set [13] is described as follows: Ratio of ED30 of iliac vascular resistant (IVR) to the ED15 of RVR (renal vascular resistance). The data set is classed as functional. A digest of the protocol: (§2)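 Anesthetized dogs in the secondary cumulative-infusion protocol, each dose level 5 min. Selectivity ratio is the dose giving a 30% change in iliac vascular resistance divided by the RVR ED15, the cumulative dose decreasing renal vascular resistance by 15%.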

Data set [14] concerns Canis familiaris. The experiment in a line: Compound was evaluated for renal vasodilator activity and represented as ED15 (intravenous administration). Type of data set: functional. Conditions: Canis lupus familiaris. The method in brief: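 Secondary protocol in anesthetized dogs with iv infusion at progressively increasing rates, each level infused 5 min. Potency is the cumulative dose (µg/kg) that lowered renal vascular resistance (MABP / mean RBF) by 15%. Minimum change needed for significance (p = 0.95) is 16% for RVR.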

The test system of data set [15] is Canis familiaris. The experiment in a line: In vivo percent change in canine renal vascular resistance (RVR) at 300 ug/Kg/min. Type of data set: functional, Canis lupus familiaris. A digest of the protocol: as §1
Data set [16] relates to Canis familiaris. The experiment in a line: Renal vasodilator activity in anesthetized dogs was determined as percent change in heart rate (HR) at 30 ug/Kg/min. The data set is classed as functional, Canis lupus familiaris. A digest of the protocol:
as §1

Data set [17] in a line: Ratio of ED20 of MABP (mean arterial blood pressure) to the ED15 of RVR (renal vascular resistance). Type of data set: functional. The method in brief: (§3)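 Anesthetized dogs in the secondary cumulative-infusion protocol, each dose level 5 min. Selectivity ratio is the dose giving a 20% change in mean arterial blood pressure divided by the cumulative dose lowering renal vascular resistance 15% (RVR ED15).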

The nature of data set [18]: Average max percent decrease in RVR (renal vascular resistance) was determined. The method in brief:
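Secondary protocol in anesthetized dogs. Drug given as iv infusion at progressively increasing rates, each dose level for 5 min. The maximum effect is taken as the largest percent decrease in renal vascular resistance (RVR) reached with the compound. RVR is calculated as mean arterial blood pressure / mean renal blood flow.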

The nature of data set [19]: Ratio of ED30 of iliac vascular resistant (IVR) to the ED15 of RVR(renal vascular resistance). Type of data set: functional. The method in brief: as §2
Data set [20] in a line: Ratio of ED20 of MABP (mean arterial blood pressure) to the ED15 of RVR ( renal vascular resistance). Type of data set: functional. The method in brief: as §3

Several values for one entry are separate records, joined by “and”; a condition that tells them apart may be missing. Equal entries are not always repeated. Square brackets hold non-standard residues; d marks the D form. Peptide text beside a SMILES is read from it. * marks the point of attachment. ξ: configuration not given here. Butanoyl(4-(4-HOPh)) = O=C(CCCc1ccc(O)cc1)*; ξαMeF = CC(N)(Cc1ccccc1)C(=O)O

For the compound `CC(Cc1ccccc1)(NC(=O)[C@@H]1CCCN1C(=O)CCCc1ccccc1)C(=O)N1CCC[C@H]1C(=O)O` (stereo partly specified), the Change in the data set with Canis familiaris [1] is reported as 2%; in the data set with Canis familiaris [2], 0%; in the data set with Canis familiaris [3], 0.5%; in the data set with Canis familiaris [4], -2%; in the data set on Canis familiaris [5], -3%; with Canis familiaris [6], -2%. For the same compound, the Change is 1% with Canis familiaris [7]; 0% in the data set on Canis familiaris [8]; 4% in the data set on Canis familiaris [9]; 0% in the data set with Canis familiaris [10]; -8% in the data set with Canis familiaris [11]; 3% in the data set on Canis familiaris [12].

`CC(Cc1ccccc1)(NC(=O)[C@@H]1CCCN1C(=O)CCCc1ccc(O)cc1)C(=O)NCC(=O)N1CCC[C@H]1C(=O)O` (stereo partly specified) ({Butanoyl(4-(4-HOPh))}-P[ξαMeF]GP-OH): the Change in the data set with Canis familiaris [1] is given as 16%; with Canis familiaris [3], -5%; in the data set with Canis familiaris [4], 6%; with Canis familiaris [6] it was -21%; in the data set on Canis familiaris [15], -17%; with Canis familiaris [7], -6%. The Change is 6% with Canis familiaris [8]; 10% in the data set with Canis familiaris [16]; 14% with Canis familiaris [9]; -9% with Canis familiaris [10]; -18% in the data set on Canis familiaris [11]; 17% with Canis familiaris [12]. Besides, the results for the Ratio in data set [13] and in data set [17] were greater than 1230 and greater than 1226, respectively. The same compound gave an ED15 with Canis familiaris [14] of 4.9 µg/kg. The compound further came in with a Decrease in data set [18] of 20%.

Consider H-RPPGFSPFR-OH [BRADYKININ], for which the Ratio in data set [19] was 25; in [20], 7 and 8. In the data set with Canis familiaris [14], this compound registered an ED15 of 2.8 µg/kg.

(Values after ChEMBL document CHEMBL1122774, “Tri- and tetrapeptide analogues of kinins as potential renal vasodilators” (J Med Chem, 1984).)
